Experimental data taken from ChEMBL document CHEMBL3272012, “5-(Tetradecyloxy)-2-furancarboxylic acid and related hypolipidemic fatty acid-like alkyloxyarylcarboxylic acids” (J Med Chem, 1977).

What was measured:
[1] = system: Rattus norvegicus; test: Hypolipidemic activity in Wistar rat assessed as reduction in plasma cholesterol level at 422 umol/kg/day administered through diet for 4 days; type: functional; conditions: 96 h
Procedure, shortened: (§1)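 Young male Wistar rats, 170-190 g initial weight, groups of six, given compound mixed thoroughly into Purina Lab Chow ad libitum for 4 or 10 days as stated. Daily dose calculated from food consumption and body weight. Bled by cardiac puncture at end of treatment; plasma cholesterol measured by automated procedure. Expressed as percent reduction versus simultaneous untreated control group; Student's t test.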

[2] = system: Rattus norvegicus; test: Hypolipidemic activity in Wistar rat assessed as reduction in plasma triglyceride level at 422 umol/kg/day administered through diet for 4 days; type: functional; conditions: 96 h
[3] = system: Rattus norvegicus; test: Increase in cholesterol level in Wistar rat liver at 422 umol/kg/day administered through diet for 4 days; type: ADME, organism-based; conditions: in vivo, po, 96 h
[4] = system: Rattus norvegicus; test: Increase in liver weight in Wistar rat at 422 umol/kg/day administered through diet for 4 days; type: ADME, organism-based; conditions: in vivo, po, 96 h
[5] = system: Rattus norvegicus; test: Hypolipidemic activity in Wistar rat assessed as reduction in plasma cholesterol level at 540 umol/kg/day administered through diet for 4 days; type: functional; conditions: 96 h; procedure, shortened: as §1
[6] = system: Rattus norvegicus; test: Hypolipidemic activity in Wistar rat assessed as reduction in plasma triglyceride level at 540 umol/kg/day administered through diet for 4 days; type: functional; conditions: 96 h
[7] = system: Rattus norvegicus; test: Increase in cholesterol level in Wistar rat liver at 540 umol/kg/day administered through diet for 4 days; type: ADME, organism-based; conditions: in vivo, po, 96 h
[8] = system: Rattus norvegicus; test: Increase in liver weight in Wistar rat at 540 umol/kg/day administered through diet for 4 days; type: ADME, organism-based; conditions: in vivo, po, 96 h
[9] = system: Rattus norvegicus; test: Hypolipidemic activity in Wistar rat assessed as reduction in plasma cholesterol level at 533 umol/kg/day administered through diet for 4 days; type: functional; conditions: 96 h; procedure, shortened: as §1
[10] = system: Rattus norvegicus; test: Hypolipidemic activity in Wistar rat assessed as reduction in plasma triglyceride level at 533 umol/kg/day administered through diet for 4 days; type: functional; conditions: 96 h
[11] = system: Rattus norvegicus; test: Increase in cholesterol level in Wistar rat liver at 533 umol/kg/day administered through diet for 4 days; type: ADME, organism-based; conditions: in vivo, po, 96 h
[12] = system: Rattus norvegicus; test: Increase in liver weight in Wistar rat at 533 umol/kg/day administered through diet for 4 days; type: ADME, organism-based; conditions: in vivo, po, 96 h
[13] = system: Rattus norvegicus; test: Hypolipidemic activity in Wistar rat assessed as reduction in plasma cholesterol level at 351 umol/kg/day administered through diet for 4 days; type: functional; conditions: 96 h
Procedure, shortened: (§2)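 Young male Wistar rats, 170-190 g at start, in groups of six, given compound mixed into Purina Lab Chow ad libitum for 4 or 10 days as stated. Daily dose was calculated from food consumption and body weight. Plasma was taken by cardiac puncture at the end and cholesterol measured by automated procedure. Results are % reduction versus a concurrent untreated control group, with Student's t test.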

[14] = system: Rattus norvegicus; test: Hypolipidemic activity in Wistar rat assessed as reduction in plasma triglyceride level at 351 umol/kg/day administered through diet for 4 days; type: functional; conditions: 96 h
Procedure, shortened: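 Young male Wistar rats, 170-190 g at start, six per group, given compound mixed into Purina Lab Chow, fed ad libitum for 4 or 10 days. Daily dose calculated from food consumption and body weight. Rats bled by cardiac puncture at end of treatment. Plasma triglycerides determined by automated procedure. Expressed as percent reduction versus a concurrent untreated control group, Student's t test.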

[15] = system: Rattus norvegicus; test: Increase in cholesterol level in Wistar rat liver at 351 umol/kg/day administered through diet for 4 days; type: ADME, organism-based; conditions: in vivo, po, 96 h
[16] = system: Rattus norvegicus; test: Increase in liver weight in Wistar rat at 351 umol/kg/day administered through diet for 4 days; type: ADME, organism-based; conditions: in vivo, po, 96 h
[17] = system: Rattus norvegicus; test: Hypolipidemic activity in Wistar rat assessed as reduction in plasma triglyceride level at 1693 umol/kg/day administered through diet for 10 days; type: functional; conditions: 240 h
Procedure, shortened: (§3)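 Young male Wistar rats, 170-190 g initial weight, six per group, fed drug mixed thoroughly into Purina Lab Chow ad libitum for the stated days; daily dose calculated from food consumption and body weight. Bled by cardiac puncture at end; plasma cholesterol and triglycerides by automated procedures, expressed as percent reduction versus simultaneous untreated controls; Student's t test.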

[18] = system: Rattus norvegicus; test: Hypolipidemic activity in Wistar rat assessed as reduction in plasma triglyceride level at 766 umol/kg/day administered through diet for 10 days; type: functional; conditions: 240 h
[19] = system: Rattus norvegicus; test: Hypolipidemic activity in Wistar rat assessed as reduction in plasma triglyceride level at 304 umol/kg/day administered through diet for 10 days; type: functional; conditions: 240 h; procedure, shortened: as §3
[20] = system: Rattus norvegicus; test: Hypolipidemic activity in Wistar rat assessed as reduction in plasma triglyceride level at 119 umol/kg/day administered through diet for 10 days; type: functional; conditions: 240 h; procedure, shortened: as §3
[21] = system: Rattus norvegicus; test: Hypolipidemic activity in Wistar rat assessed as reduction in plasma cholesterol level at 1693 umol/kg/day administered through diet for 10 days; type: functional; conditions: 240 h; procedure, shortened: as §2
[22] = system: Rattus norvegicus; test: Hypolipidemic activity in Wistar rat assessed as reduction in plasma cholesterol level at 766 umol/kg/day administered through diet for 10 days; type: functional; conditions: 240 h
Procedure, shortened: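 Young male Wistar rats (initial weight 170-190 g), groups of six, fed compound mixed into Purina Lab Chow ad libitum for 4 or 10 days; daily dose calculated from food consumption and body weight. Bled by cardiac puncture; plasma cholesterol and triglycerides by automated procedures; percent reduction versus simultaneous untreated controls, Student's t test.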

[23] = system: Rattus norvegicus; test: Hypolipidemic activity in Wistar rat assessed as reduction in plasma cholesterol level at 304 umol/kg/day administered through diet for 10 days; type: functional; conditions: 240 h; procedure, shortened: as §2
[24] = system: Rattus norvegicus; test: Hypolipidemic activity in Wistar rat assessed as reduction in plasma cholesterol level at 119 umol/kg/day administered through diet for 10 days; type: functional; conditions: 240 h; procedure, shortened: as §2
[25] = system: Rattus norvegicus; test: Increase in liver weight in Wistar rat at 1693 umol/kg/day administered through diet for 10 days; type: ADME, organism-based; conditions: in vivo, po, 240 h
[26] = system: Rattus norvegicus; test: Increase in liver weight in Wistar rat at 766 umol/kg/day administered through diet for 10 days; type: ADME, organism-based; conditions: in vivo, po, 240 h
[27] = system: Rattus norvegicus; test: Increase in liver weight in Wistar rat at 304 umol/kg/day administered through diet for 10 days; type: ADME, organism-based; conditions: in vivo, po, 240 h
[28] = system: Rattus norvegicus; test: Increase in liver weight in Wistar rat at 119 umol/kg/day administered through diet for 10 days; type: ADME, organism-based; conditions: in vivo, po, 240 h
[29] = system: Rattus norvegicus; test: Inhibition of cholesterol biosynthesis in Ad Lib fed Wistar rat liver assessed as sodium [1-14C]acetate incorporation at 261 mg/kg/day administered through diet for 7 days measured 1 hr after labeled acetate challenge by liquid scintillation spectrometry (reference value: 12.7 +/- 2.6 x 10^-3 dpm); type: functional
[30] = system: Rattus norvegicus; test: Inhibition of cholesterol biosynthesis in meal fed Wistar rat liver assessed as sodium [1-14C]acetate incorporation at 188 mg/kg/day administered through diet for 7 days measured 1 hr after labeled acetate challenge by liquid scintillation spectrometry (reference value: 41.3 +/- 3.2 x 10^-3 dpm); type: functional
[31] = system: Rattus norvegicus; test: Inhibition of fatty acid biosynthesis in Ad Lib fed Wistar rat liver assessed as sodium [1-14C]acetate incorporation at 261 mg/kg/day administered through diet for 7 days measured 1 hr after labeled acetate challenge by liquid scintillation spectrometry (reference value: 27.2 +/- 4.8 x 10^-3 dpm); type: functional
[32] = system: Rattus norvegicus; test: Inhibition of fatty acid biosynthesis in meal fed Wistar rat liver assessed as sodium [1-14C]acetate incorporation at 188 mg/kg/day administered through diet for 7 days measured 1 hr after labeled acetate challenge by liquid scintillation spectrometry (reference value: 182 +/- 22 x 10^-3 dpm); type: functional
[33] = system: Rattus norvegicus; test: Hypolipidemic activity in Wistar rat assessed as reduction in plasma cholesterol level at 319 umol/kg/day administered through diet for 4 days; type: functional; conditions: 96 h; procedure, shortened: as §2
[34] = system: Rattus norvegicus; test: Hypolipidemic activity in Wistar rat assessed as reduction in plasma triglyceride level at 319 umol/kg/day administered through diet for 4 days; type: functional; conditions: 96 h; procedure, shortened: as §3
[35] = system: Rattus norvegicus; test: Increase in cholesterol level in Wistar rat liver at 319 umol/kg/day administered through diet for 4 days; type: ADME, organism-based; conditions: in vivo, po, 96 h
[36] = system: Rattus norvegicus; test: Increase in liver weight in Wistar rat at 319 umol/kg/day administered through diet for 4 days; type: ADME, organism-based; conditions: in vivo, po, 96 h
[37] = system: Rattus norvegicus; test: Hypolipidemic activity in Wistar rat assessed as reduction in plasma cholesterol level at 441 umol/kg/day administered through diet for 4 days; type: functional; conditions: 96 h; procedure, shortened: as §1
[38] = system: Rattus norvegicus; test: Hypolipidemic activity in Wistar rat assessed as reduction in plasma triglyceride level at 441 umol/kg/day administered through diet for 4 days; type: functional; conditions: 96 h
[39] = system: Rattus norvegicus; test: Increase in cholesterol level in Wistar rat liver at 441 umol/kg/day administered through diet for 4 days; type: ADME, organism-based; conditions: in vivo, po, 96 h
[40] = system: Rattus norvegicus; test: Increase in liver weight in Wistar rat at 441 umol/kg/day administered through diet for 4 days; type: ADME, organism-based; conditions: in vivo, po, 96 h
[41] = system: Rattus norvegicus; test: Hypolipidemic activity in Wistar rat assessed as reduction in plasma cholesterol level at 437 umol/kg/day administered through diet for 4 days; type: functional; conditions: 96 h; procedure, shortened: as §1
[42] = system: Rattus norvegicus; test: Hypolipidemic activity in Wistar rat assessed as reduction in plasma triglyceride level at 437 umol/kg/day administered through diet for 4 days; type: functional; conditions: 96 h
[43] = system: Rattus norvegicus; test: Increase in cholesterol level in Wistar rat liver at 437 umol/kg/day administered through diet for 4 days; type: ADME, organism-based; conditions: in vivo, po, 96 h
[44] = system: Rattus norvegicus; test: Increase in liver weight in Wistar rat at 437 umol/kg/day administered through diet for 4 days; type: ADME, organism-based; conditions: in vivo, po, 96 h
[45] = system: Rattus norvegicus; test: Increase in cholesterol level in Wistar rat liver at 362 umol/kg/day administered through diet for 4 days; type: ADME, organism-based; conditions: in vivo, po, 96 h
[46] = system: Rattus norvegicus; test: Increase in liver weight in Wistar rat at 362 umol/kg/day administered through diet for 4 days; type: ADME, organism-based; conditions: in vivo, po, 96 h

## CCCCCCCCCCCCCCCCOc1ccc(C(=O)OCC)cc1
[1]
  inhibition in vivo at 422 µmol/kg: 8%
[2]
  inhibition in vivo at 422 µmol/kg: 29%
[3]
  Activity: 9%
[4]
  Activity: 11%

## CCCCCCCCCCOc1ccc(C(=O)O)o1
[5]
  inhibition in vivo at 540 µmol/kg: 5%
[6]
  inhibition in vivo at 540 µmol/kg: 46%
[7]
  Activity: 17%
[8]
  Activity: 1%

## CCCCCCCCCCCCOc1ccc(C(=O)O)o1
[9]
  inhibition in vivo at 533 µmol/kg: 38%
[10]
  inhibition in vivo at 533 µmol/kg: 79%
[11]
  Activity: 0%
[12]
  Activity: 22%

## CCCCCCCC/C=C/CCCCCCCCOc1ccc(C(=O)O)o1
[13]
  inhibition in vivo at 351 µmol/kg: 4%
[14]
  inhibition in vivo at 351 µmol/kg: 26%
[15]
  Activity: 11%
[16]
  Activity: 0%

## CCOC(=O)C(C)(C)Oc1ccc(Cl)cc1 [CLOFIBRATE]
[17]
  inhibition in vivo at 1693 µmol/kg: 78%
[18]
  inhibition in vivo at 766 µmol/kg: 66%
[19]
  inhibition in vivo at 304 µmol/kg: 48%
[20]
  inhibition in vivo at 119 µmol/kg: 30%
[21]
  inhibition in vivo at 1693 µmol/kg: 41%
[22]
  inhibition in vivo at 766 µmol/kg: 36%
[23]
  inhibition in vivo at 304 µmol/kg: 18%
[24]
  inhibition in vivo at 119 µmol/kg: 9%
[25]
  Activity: 50%
[26]
  Activity: 22%
[27]
  Activity: 2%
[28]
  Activity: 0%
[29]
  Activity: 4100 dpm
[30]
  Activity: 43300 dpm
[31]
  Activity: 50000 dpm
[32]
  Activity: 205000 dpm

## CCCCCCCCCCCCCOc1ccc(C(=O)O)o1
[33]
  inhibition in vivo at 319 µmol/kg: 31%
[34]
  inhibition in vivo at 319 µmol/kg: 6%
[35]
  Activity: 3%
[36]
  Activity: 15%

## CCCCCCCCCCCCCCOc1ccc(C(=O)O)s1
[37]
  inhibition in vivo at 441 µmol/kg: 54%
[38]
  inhibition in vivo at 441 µmol/kg: 83%
[39]
  Activity: 1%
[40]
  Activity: 4%

## CCCCCCCCCCCCCCCCOc1ccc(C(=O)O)o1
[41]
  inhibition in vivo at 437 µmol/kg: 24%
[42]
  inhibition in vivo at 437 µmol/kg: 25%
[43]
  Activity: 5%
[44]
  Activity: 4%

## CCCCCCCCCCCCCCCCCCCCOc1ccc(C(=O)OC)cc1
[45]
  Activity: 0%
[46]
  Activity: 4%
